In article PMC6431230 (Proceedings of the National Academy of Sciences of the …, 2019):
One block for each compound: values may come before it. Bridge positions count the residues as written; N and C are the ends. Square brackets hold non-standard residues; d marks the D form. Ends that are not written are not given here. Peptide text beside a SMILES is read from it. Orn = NCCC[C@H](N)C(=O)O; Mpa = O=C(O)CCS

Experiments:
ants = test: Effect of injected DMSO on ant survivability; assay type: in vivo, Camponotus fellah
inotocin receptor [1] = test: TR-FRET; assay type: binding, Camponotus fellah; conditions: 10 nM labeled inotocin ligand, atosiban 1.95 µM to 2 mM
[2] = tested on: cuticular hydrocarbons (CHCs); test: Cuticular hydrocarbon quantification after antagonist injection; assay type: in vivo, Camponotus fellah; conditions: injection of 2 mM atosiban
In short: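 Workers were ice-anesthetized and injected with 1.5 µL into the abdomen through the intersegmental membrane. Dosing was 100 µM test compound in 1% DMSO, or 2 mM of the water-soluble antagonist. Controls were ant saline mixed with the matching solvent (DMSO 1:100; water 1:5). Normal, branched and total cuticular alkanes were then extracted and quantified.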

CYP4G1 expression = test: CYP4G1 expression; assay type: in vivo, Camponotus fellah; conditions: 24 h
In short: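 Workers were chilled on ice and injected with 1.5 µL into the abdomen through the intersegmental membrane. Controls received ant saline mixed with water (1:10 for 1 mM, 1:5 for 2 mM). RNA was extracted 24 h post-injection. SYBR qRT-PCR on 200 ng total RNA used ef1a/rp2 references and per-experiment average scaling.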

[3] = biological target: T1, oxytocin receptor (human OXTR) (Homo sapiens, UniProt P30559); test: Calcium assay; assay type: cell-based
T1 sequence (P30559 1-389): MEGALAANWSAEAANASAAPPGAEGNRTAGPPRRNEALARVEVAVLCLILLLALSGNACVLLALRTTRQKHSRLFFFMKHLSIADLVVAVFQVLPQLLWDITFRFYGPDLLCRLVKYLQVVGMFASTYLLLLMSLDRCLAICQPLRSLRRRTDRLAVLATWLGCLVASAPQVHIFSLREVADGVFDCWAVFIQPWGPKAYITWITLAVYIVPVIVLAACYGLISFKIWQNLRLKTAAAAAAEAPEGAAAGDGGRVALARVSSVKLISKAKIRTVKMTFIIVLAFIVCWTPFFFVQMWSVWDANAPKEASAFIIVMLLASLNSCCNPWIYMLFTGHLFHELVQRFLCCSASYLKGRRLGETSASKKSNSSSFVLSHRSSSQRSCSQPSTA

[4] = biological target: inotocin receptor (not stated (C. fellah or C. japonicus cDNA cloned)); test: FRET or BRET
inotocin receptor [5] = test: Calcium assay; assay type: cell-based, Camponotus fellah; conditions: CHO cells expressing inotocin receptor, Fluo-4 cytosolic calcium

Compound: C[S+](C)[O-] [DMSO]
Effect on ant survivability (ants; 1% DMSO): no effect on survivability
Effect on ant survivability (ants; 10% DMSO): high lethality

IC50, decrease in FRET ratio (binding between inotocin and inotocin receptor) (inotocin receptor [1]): 58.8 µM
IC50 [3]: 0.65 µM
Compound: CCOc1ccc(C[C@H]2NC(=O)CCSSC[C@@H](C(=O)N3CCC[C@H]3C(=O)N[C@@H](CCCN)C(=O)NCC(N)=O)NC(=O)[C@H](CC(N)=O)NC(=O)[C@H]([C@@H](C)O)NC(=O)[C@H]([C@@H](C)CC)NC2=O)cc1 [atosiban] ([Mpa][dY](Et)ITNCP[Orn]G-NH2; disulfide 1-6 (inferred))
Quantity of normal alkanes vs control ([2]; P = 0.008): reduced quantities
Total quantity of alkanes vs control ([2]; P = 0.012): significantly lower
Quantity of branched alkanes vs control ([2]; P = 0.088): tendency for reduced
CYP4G1 expression vs control (CYP4G1 expression; 1 mM injected, P = 0.026): significantly down-regulated
CYP4G1 expression vs control (CYP4G1 expression; 2 mM injected, P = 0.0002): significantly down-regulated

IC50 [4]: 58.8 µM
Compound: atosiban (peptide)

Compound: vasopressin (CYFQNCPRG-NH2; disulfide 1-6 (inferred); ends not checked; UniProt P01185 20-28, looked up)
Activation of inotocin receptor (inotocin receptor [5]): not
